Assay results: ChEMBL document CHEMBL5058577, “EUbOPEN Chemogenomics Library 2 (Multiplex)” (2022)

Tested on: U2OS
Assay: Multiplex assay against U2OS
Format: toxicity, cell-based
Conditions: human
How it was run: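 Imaging took place on a CQ1 microscope at 37°C and 5% CO2 once compound had been added to live cells stained at seeding with Hoechst33342, BioTracker Green Microtubule Cytoskeleton Dye, MitoTracker Red and Annexin V Alexa Fluor 680. CellPathfinder machine-learning gating classed cells as Hoechst high-intensity objects or normal cells, classed normal cells as having healthy, pyknosed or fragmented nuclei, and classed pyknosed cells as mitotic or apoptotic. Tubulin, mitochondrial-mass and membrane-permeability phenotypes are per cents of the healthy-nucleus cells.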

[1] = 12 h, 1 µM, compound concentration 1 uM, replicate 1
[2] = 12 h, 1 µM, compound concentration 1 uM, replicate 2
[3] = 12 h, 10 µM, compound concentration 10 uM, replicate 1
[4] = 12 h, 10 µM, compound concentration 10 uM, replicate 2
[5] = 24 h, 1 µM, compound concentration 1 uM, replicate 1
[6] = 24 h, 1 µM, compound concentration 1 uM, replicate 2
[7] = 24 h, 10 µM, compound concentration 10 uM, replicate 1
[8] = 24 h, 10 µM, compound concentration 10 uM, replicate 2
[9] = 48 h, 1 µM, compound concentration 1 uM, replicate 1
[10] = 48 h, 1 µM, compound concentration 1 uM, replicate 2
[11] = 48 h, 10 µM, compound concentration 10 uM, replicate 1
[12] = 48 h, 10 µM, compound concentration 10 uM, replicate 2

`CNC[C@H](O)c1ccc(O)c(O)c1` [EPINEPHRINE] was tested, and the “Population Apoptotic (%)” value [1] was 88%, the “Population Fragmented Nuclei (%)” value [1] was 35% and the “Population Healthy Nuclei (%)” value [1] was 56%. For the same compound, the “Population Hoechst High Intensity Objects (%)” value [1] was 2%, the “Population Membrane Permeable-Phenotype (%)” value [1] was 5% and the “Population Mitochondria Different-Phenotype (%)” value [1] was 1%. The “Population Mitotic Cells (%)” value [1] was 11%, the “Population Normal (%)” value [1] was 97% and the “Population Pyknosed Nuclei (%)” value [1] was 7%. For the same compound, the “Population Tubulin-Different-Phenotype (%)” value [1] was 2%, the “Total Cell Count” value [1] was 229 and the “Population Apoptotic (%)” value [2] was 80%. The “Population Fragmented Nuclei (%)” value [2] was 17%, the “Population Healthy Nuclei (%)” value [2] was 77% and the “Population Hoechst High Intensity Objects (%)” value [2] was 0%. For the same compound, the “Population Membrane Permeable-Phenotype (%)” value [2] was 7%, the “Population Mitochondria Different-Phenotype (%)” value [2] was 2% and the “Population Mitotic Cells (%)” value [2] was 20%. For the same compound, the “Population Normal (%)” value [2] was 100%, the “Population Pyknosed Nuclei (%)” value [2] was 5% and the “Population Tubulin-Different-Phenotype (%)” value [2] was 4%. The “Total Cell Count” value [2] was 92, the “Population Apoptotic (%)” value [3] was 92% and the “Population Fragmented Nuclei (%)” value [3] was 41%. For the same compound, the “Population Healthy Nuclei (%)” value [3] was 45%, the “Population Hoechst High Intensity Objects (%)” value [3] was 6% and the “Population Membrane Permeable-Phenotype (%)” value [3] was 7%. The “Population Mitochondria Different-Phenotype (%)” value [3] was 1%, the “Population Mitotic Cells (%)” value [3] was 8% and the “Population Normal (%)” value [3] was 93%. The “Population Pyknosed Nuclei (%)” value [3] was 13%, the “Population Tubulin-Different-Phenotype (%)” value [3] was 4% and the “Total Cell Count” value [3] was 199. The “Population Apoptotic (%)” value [4] was 86%, the “Population Fragmented Nuclei (%)” value [4] was 33% and the “Population Healthy Nuclei (%)” value [4] was 50%. The “Population Hoechst High Intensity Objects (%)” value [4] was 9%, the “Population Membrane Permeable-Phenotype (%)” value [4] was 6% and the “Population Mitochondria Different-Phenotype (%)” value [4] was 2%. For the same compound, the “Population Mitotic Cells (%)” value [4] was 13%, the “Population Normal (%)” value [4] was 90% and the “Population Pyknosed Nuclei (%)” value [4] was 15%. The “Population Tubulin-Different-Phenotype (%)” value [4] was 6%, the “Total Cell Count” value [4] was 105 and the “Population Apoptotic (%)” value [5] was 84%. For the same compound, the “Population Fragmented Nuclei (%)” value [5] was 28%, the “Population Healthy Nuclei (%)” value [5] was 64% and the “Population Hoechst High Intensity Objects (%)” value [5] was 2%. The “Population Membrane Permeable-Phenotype (%)” value [5] was 6%, the “Population Mitochondria Different-Phenotype (%)” value [5] was 1% and the “Population Mitotic Cells (%)” value [5] was 15%. The “Population Normal (%)” value [5] was 97%, the “Population Pyknosed Nuclei (%)” value [5] was 7% and the “Population Tubulin-Different-Phenotype (%)” value [5] was 2%. The “Total Cell Count” value [5] was 278, the “Population Apoptotic (%)” value [6] was 75% and the “Population Fragmented Nuclei (%)” value [6] was 19%. The “Population Healthy Nuclei (%)” value [6] was 68%, the “Population Membrane Permeable-Phenotype (%)” value [6] was 7% and the “Population Mitochondria Different-Phenotype (%)” value [6] was 5%. The “Population Mitotic Cells (%)” value [6] was 25%, the “Population Pyknosed Nuclei (%)” value [6] was 11% and the “Population Tubulin-Different-Phenotype (%)” value [6] was 1%. The “Total Cell Count” value [6] was 105, the “Population Apoptotic (%)” value [7] was 94% and the “Population Fragmented Nuclei (%)” value [7] was 39%. For the same compound, the “Population Healthy Nuclei (%)” value [7] was 50%, the “Population Hoechst High Intensity Objects (%)” value [7] was 9% and the “Population Membrane Permeable-Phenotype (%)” value [7] was 11%. The “Population Mitochondria Different-Phenotype (%)” value [7] was 5%, the “Population Mitotic Cells (%)” value [7] was 5% and the “Population Normal (%)” value [7] was 90%. For the same compound, the “Population Pyknosed Nuclei (%)” value [7] was 10%, the “Population Tubulin-Different-Phenotype (%)” value [7] was 6% and the “Total Cell Count” value [7] was 195. For the same compound, the “Population Apoptotic (%)” value [8] was 100%, the “Population Fragmented Nuclei (%)” value [8] was 31% and the “Population Healthy Nuclei (%)” value [8] was 45%. The “Population Hoechst High Intensity Objects (%)” value [8] was 11%, the “Population Membrane Permeable-Phenotype (%)” value [8] was 2% and the “Population Mitochondria Different-Phenotype (%)” value [8] was 0%. The “Population Mitotic Cells (%)” value [8] was 0%, the “Population Normal (%)” value [8] was 88% and the “Population Pyknosed Nuclei (%)” value [8] was 22%. For the same compound, the “Population Tubulin-Different-Phenotype (%)” value [8] was 2%, the “Total Cell Count” value [8] was 96 and the “Population Apoptotic (%)” value [9] was 87%. The “Population Fragmented Nuclei (%)” value [9] was 24%, the “Population Healthy Nuclei (%)” value [9] was 66% and the “Population Hoechst High Intensity Objects (%)” value [9] was 0%. For the same compound, the “Population Membrane Permeable-Phenotype (%)” value [9] was 9%, the “Population Mitochondria Different-Phenotype (%)” value [9] was 5% and the “Population Mitotic Cells (%)” value [9] was 12%. For the same compound, the “Population Normal (%)” value [9] was 99%, the “Population Pyknosed Nuclei (%)” value [9] was 9% and the “Population Tubulin-Different-Phenotype (%)” value [9] was 4%. The “Total Cell Count” value [9] was 333, the “Population Apoptotic (%)” value [10] was 92% and the “Population Fragmented Nuclei (%)” value [10] was 18%. The “Population Healthy Nuclei (%)” value [10] was 72%, the “Population Membrane Permeable-Phenotype (%)” value [10] was 4% and the “Population Mitochondria Different-Phenotype (%)” value [10] was 3%. The “Population Mitotic Cells (%)” value [10] was 7%, the “Population Tubulin-Different-Phenotype (%)” value [10] was 2% and the “Total Cell Count” value [10] was 150. The “Population Apoptotic (%)” value [11] was 92%, the “Population Fragmented Nuclei (%)” value [11] was 41% and the “Population Healthy Nuclei (%)” value [11] was 44%. The “Population Hoechst High Intensity Objects (%)” value [11] was 10%, the “Population Membrane Permeable-Phenotype (%)” value [11] was 15% and the “Population Mitochondria Different-Phenotype (%)” value [11] was 8%. The “Population Mitotic Cells (%)” value [11] was 7%, the “Population Normal (%)” value [11] was 89% and the “Population Pyknosed Nuclei (%)” value [11] was 14%. For the same compound, the “Population Tubulin-Different-Phenotype (%)” value [11] was 10%, the “Total Cell Count” value [11] was 215 and the “Population Apoptotic (%)” value [12] was 94%. For the same compound, the “Population Fragmented Nuclei (%)” value [12] was 36%, the “Population Healthy Nuclei (%)” value [12] was 40% and the “Population Hoechst High Intensity Objects (%)” value [12] was 17%. The “Population Membrane Permeable-Phenotype (%)” value [12] was 24%, the “Population Mitochondria Different-Phenotype (%)” value [12] was 13% and the “Population Mitotic Cells (%)” value [12] was 5%. For the same compound, the “Population Normal (%)” value [12] was 82%, the “Population Pyknosed Nuclei (%)” value [12] was 23% and the “Population Tubulin-Different-Phenotype (%)” value [12] was 13%. The “Total Cell Count” value [12] was 87.
